Measurements reported in ChEMBL document CHEMBL2029237, “Melanin-concentrating hormone receptor 1 antagonists. Synthesis and structure-activity relationships of novel 3-(aminomethyl)quinolines” (J Med Chem, 2012).
Converted amounts (≈) assume the structure as drawn.

How the values were obtained:
[1] = Solubility of the compound in JP2 solution at 10 mM; format: physicochemical
In short: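 The 10 mM DMSO solution of compound was added to JP2 until opalescence appeared.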

[2] = biological target: T1, Melanin-concentrating hormone receptor 1 (Homo sapiens, UniProt Q99705); experiment: Antagonist activity at human MCHR1 expressed in CHO cells assessed as inhibition of MCH-induced [3H]arachidonic acid release […] by liquid scintillation counting; format: functional, cell-based; conditions: in the assay text read “45 mins” for “16 hrs”
T1 sequence (Q99705 whole entry): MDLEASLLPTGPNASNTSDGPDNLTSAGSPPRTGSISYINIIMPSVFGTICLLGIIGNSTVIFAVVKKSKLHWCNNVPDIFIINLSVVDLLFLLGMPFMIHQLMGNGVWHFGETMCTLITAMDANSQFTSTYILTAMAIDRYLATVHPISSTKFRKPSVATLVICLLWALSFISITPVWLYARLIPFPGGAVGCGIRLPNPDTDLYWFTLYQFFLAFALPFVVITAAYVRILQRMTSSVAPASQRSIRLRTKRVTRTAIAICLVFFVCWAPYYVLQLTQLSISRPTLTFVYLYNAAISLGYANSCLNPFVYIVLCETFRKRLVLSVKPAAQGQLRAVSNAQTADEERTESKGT
In short: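 Human MCHR1-CHO cells seeded at 50 000/well, cultured 1 day, then loaded with [3H]arachidonic acid (0.2 μCi/well) for 16 h. Washed with DMEM containing 20 mM HEPES pH 7.4 and 0.2% BSA. Compound preincubated 30 min at 37 °C, MCH added, 45 min incubation, medium radioactivity by liquid scintillation.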

[3] = biological target: T1, Melanin-concentrating hormone receptor 1; experiment: Displacement of [125I]MCH from human MCHR1 expressed in CHO cells after 1 hr by scintillation counting; format: cell-based
In short: (§1)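 CHO cell membranes stably expressing human or rat MCHR1 incubated 1 h at room temperature with [125I]MCH(4−19) and compound at various concentrations. Filtration through GF/C glass filters, bound radioactivity counted by scintillation. IC50 from one experiment in duplicate.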

[4] = biological target: T2, 5-hydroxytryptamine receptor 2C (Homo sapiens, UniProt P28335); experiment: Displacement of [3H]mesulergine from human 5HT2C receptor expressed in CHO cells after 1 hr by scintillation counting; format: cell-based
T2 sequence (P28335 whole entry): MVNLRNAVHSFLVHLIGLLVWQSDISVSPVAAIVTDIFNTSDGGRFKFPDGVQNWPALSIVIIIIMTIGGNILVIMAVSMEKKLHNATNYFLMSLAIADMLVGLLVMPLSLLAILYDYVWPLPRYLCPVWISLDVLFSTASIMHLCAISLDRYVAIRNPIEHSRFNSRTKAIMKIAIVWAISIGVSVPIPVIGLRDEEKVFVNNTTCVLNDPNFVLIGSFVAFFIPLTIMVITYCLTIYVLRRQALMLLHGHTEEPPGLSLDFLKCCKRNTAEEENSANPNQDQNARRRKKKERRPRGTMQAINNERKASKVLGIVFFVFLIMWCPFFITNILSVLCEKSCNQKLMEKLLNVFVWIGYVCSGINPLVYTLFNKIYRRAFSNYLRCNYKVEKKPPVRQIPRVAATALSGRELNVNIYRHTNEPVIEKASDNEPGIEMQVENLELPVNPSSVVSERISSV
In short: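 Membranes from CHO cells stably expressing human 5-HT2c incubated 1 h at room temperature with [3H]mesulergine and compound at various concentrations. Terminated by GF/C filtration, filter radioactivity counted by scintillation. IC50 from one experiment in duplicate.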

Rattus norvegicus [5] = experiment: Antiobesity activity in high-fat diet fed Fischer 344 rat DIO model assessed as inhibition of food intake at 10 mg/kg, po after 6 hrs; format: functional; conditions: Fischer 344, 6 h
In short: (§2)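 Male 52-week-old F344/Jcl rats on high-fat diet from 5 weeks of age, housed singly, grouped by overnight food intake and body weight. Oral dosing at 15:00 in 0.5% methylcellulose suspension, 2 mL/kg, against vehicle controls; six rats per group.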

[6] = Total clearance in Fischer 344 rat at 0.3 mg/kg, iv; format: ADME, organism-based; set-up: dose 0.3 mg/kg, route intravenous; conditions: in vivo
[7] = Bioavailability in Fischer 344 rat; format: ADME, organism-based; conditions: in vivo
[8] = Volume of distribution at the steady state in Fischer 344 rat at 0.3 mg/kg, iv; format: ADME, organism-based; set-up: dose 0.3 mg/kg, route intravenous; conditions: in vivo, read-out: Vdss
Mus musculus [9] = experiment: Antiobesity activity in high-fat diet given wild type mouse assessed as inhibition of food intake at 10 mg/kg, po qd for 2 days; format: functional; conditions: 48 h
In short: (§3)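 Male MCHR1-deficient mice and wild-type littermates, 34 weeks old, on high-fat diet from 5 weeks of age, housed singly. Grouped by food intake days −5 to −1 and day −1 body weight. Oral dosing at 16:00 on days 0 and 1 in 0.5% methylcellulose suspension, 10 mL/kg, against vehicle controls; six mice per group.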

Rattus norvegicus [10] = experiment: Antiobesity activity in high-fat diet fed Fischer 344 rat DIO model assessed as inhibition of food intake at 10 mg/kg, po after 17 hrs; format: functional; conditions: Fischer 344, 17 h; in short: as §2
[11] = Half life in Fischer 344 rat at 0.3 mg/kg, iv; format: ADME, organism-based; set-up: dose 0.3 mg/kg, route intravenous; conditions: in vivo
Mus musculus [12] = experiment: Antiobesity activity in MCHR1-deficient mouse assessed as inhibition of food intake at 10 mg/kg, po qd for 2 days; format: functional; conditions: 48 h; in short: as §3
Brain = experiment: AUC in Fischer 344 rat brain at 1 mg/kg, po; format: ADME, organism-based; set-up: dose 1 mg/kg, route oral; conditions: in vivo
[13] = Cmax in Fischer 344 rat brain at 1 mg/kg, po; format: ADME, organism-based; set-up: dose 1 mg/kg, route oral
[14] = Cmax in Fischer 344 rat at 1 mg/kg, po; format: ADME, organism-based; set-up: dose 1 mg/kg, route oral; conditions: in vivo
Mus musculus [15] = experiment: Antiobesity activity in high-fat diet given wild type mouse assessed as inhibition of food intake at 3 mg/kg, po qd for 2 days; format: functional; conditions: 48 h; in short: as §3
Rattus norvegicus [16] = experiment: Antiobesity activity in high-fat diet fed Fischer 344 rat DIO model assessed as inhibition of food intake at 3 mg/kg, po after 6 hrs; format: functional; conditions: Fischer 344, 6 h; in short: as §2
Rattus norvegicus [17] = experiment: Antiobesity activity in high-fat diet fed Fischer 344 rat DIO model assessed as inhibition of food intake at 1 mg/kg, po after 6 hrs; format: functional; conditions: Fischer 344, 6 h
In short: (§4)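 Male F344/Jcl rats, 52 weeks old, fed high-fat diet from 5 weeks of age, housed singly and acclimated to oral water dosing; grouped by overnight food intake and body weight. Single oral dose at 15:00 as 0.5% methylcellulose suspension, 2 mL/kg, six rats per group; vehicle controls. Cumulative food intake at 6 and 17 h; percent inhibition versus control, mean ± SD.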

Rattus norvegicus [18] = experiment: Antiobesity activity in po dosed high-fat diet fed Fischer 344 rat DIO model assessed as inhibition of food intake after 17 hrs; format: functional, organism-based; in short: as §2
Mus musculus [19] = experiment: Antiobesity activity in MCHR1-deficient mouse assessed as inhibition of food intake at 3 mg/kg, po qd for 2 days; format: functional; conditions: 48 h; in short: as §3
[20] = AUC in Fischer 344 rat at 1 mg/kg, po; format: ADME, organism-based; set-up: dose 1 mg/kg, route oral; conditions: plasma
Rattus norvegicus [21] = experiment: Antiobesity activity in high-fat diet fed Fischer 344 rat DIO model assessed as inhibition of food intake at 3 mg/kg, po after 17 hrs; format: functional; conditions: Fischer 344, 17 h; in short: as §2
[22] = Tmax in Fischer 344 rat brain at 1 mg/kg, po; format: ADME, organism-based; set-up: dose 1 mg/kg, route oral
[23] = biological target: Melanin-concentrating hormone receptor 1 (Rattus norvegicus, UniProt P97639); experiment: Displacement of [125I]MCH from rat MCHR1 expressed in CHO cells after 1 hr by scintillation counting; format: cell-based; in short: as §1
Chain of Melanin-concentrating hormone receptor 1 (Rattus norvegicus, UniProt P97639) (P97639 whole entry): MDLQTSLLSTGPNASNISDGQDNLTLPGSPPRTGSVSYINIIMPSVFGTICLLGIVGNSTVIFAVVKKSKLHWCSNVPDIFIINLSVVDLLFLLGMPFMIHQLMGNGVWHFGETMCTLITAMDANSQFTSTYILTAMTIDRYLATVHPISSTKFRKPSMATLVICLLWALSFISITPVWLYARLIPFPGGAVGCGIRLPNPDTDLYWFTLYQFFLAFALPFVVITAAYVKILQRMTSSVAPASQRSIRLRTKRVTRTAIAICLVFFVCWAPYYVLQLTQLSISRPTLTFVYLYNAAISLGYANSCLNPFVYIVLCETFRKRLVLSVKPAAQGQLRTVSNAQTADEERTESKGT

Rattus norvegicus [24] = experiment: Antiobesity activity in high-fat diet fed Fischer 344 rat DIO model assessed as inhibition of food intake at 1 mg/kg, po after 17 hrs; format: functional; conditions: Fischer 344, 17 h; in short: as §4
[25] = Tmax in Fischer 344 rat at 1 mg/kg, po; format: ADME, organism-based; set-up: dose 1 mg/kg, route oral; conditions: in vivo

O=C(Nc1ccc2cc(CN3CCCC3)ccc2c1)c1ccc(-c2ccc(F)cc2)cc1
solubility [1]: 0.11 µg/mL (≈ 0.259 µM) | IC50 [2]: 9 nM | IC50 [3]: 0.76 nM | IC50 [4]: 120 nM

CCc1c(NC(=O)c2ccc(-c3ccc(F)cc3)cc2)ccc2cc(CN3CCCC3)cnc12
IC50 [3]: 100 nM | IC50 [4]: > 1000 nM

COc1ccc(C2CCN(C(=O)Nc3ccc4cc(CN5CCCC5)cnc4c3)CC2)cc1
IC50 [3]: 48 nM

Cc1cc2cc(CN3CCCC3)cnc2cc1NC(=O)c1ccc(-c2ccc(F)cc2)cc1
IC50 [2]: 10 nM | IC50 [3]: 1.3 nM | IC50 [4]: 7.4 nM

Cc1ccc(-c2ccc(C(=O)Nc3ccc4cc(CN5CCCC5)cnc4c3)cc2)cc1
IC50 [3]: 2.2 nM | IC50 [4]: 660 nM

O=C(Nc1ccc2cc(CN3CCCC3)cnc2c1)N1CCC(c2ccccc2)CC1
IC50 [3]: 100 nM

COc1c(NC(=O)c2ccc(-c3ccc(F)cc3)cc2)ccc2cc(CN3CCCC3)cnc12
IC50 [3]: 110 nM

O=C(Nc1ccc2cc(CN3CCCC3)cnc2c1F)c1ccc(-c2ccc(F)cc2)cc1
IC50 [2]: 2.3 nM | IC50 [3]: 0.92 nM | IC50 [4]: 78 nM

COc1ccc(-c2ccc(C(=O)Nc3ccc4cc(CN5CCCC5)cnc4c3C)cc2)cc1
IC50 [2]: 4.3 nM | IC50 [3]: 0.53 nM | IC50 [4]: > 1000 nM

O=C(Nc1ccc2c(c1)OCC(CN1CCCC1)=C2)c1ccc(-c2ccc(F)cc2)cc1
solubility [1]: 0.17 µg/mL (≈ 0.397 µM) | IC50 [2]: 10 nM | IC50 [3]: 0.91 nM | IC50 [4]: 3.1 nM

O=C(Nc1ccc2cc(CN3CCCC3)cnc2c1)N1CCC(c2ccc(Cl)cc2)CC1
IC50 [3]: 6.6 nM | IC50 [4]: 55 nM

O=C(Nc1ccc2cc(CN3CCCC3)cnc2c1)c1ccc(-c2ccccc2)cc1
IC50 [3]: 13 nM | IC50 [4]: 310 nM

Cc1c(NC(=O)c2ccc(-c3ccc(F)cc3)cc2)ccc2cc(CN3CCCC3)cnc12
inhibition in vivo at 10 mg/kg (Rattus norvegicus [5]): 55.7% | clearance [6]: 40 mL/min/kg | bioavailability [7]: 39% | Vd [8]: 20 L/kg | inhibition in vivo at 10 mg/kg (Mus musculus [9]): 13.2% | inhibition in vivo at 10 mg/kg (Rattus norvegicus [10]): 45.8% | half-life [11]: 7.7 h | inhibition in vivo at 10 mg/kg (Mus musculus [12]): 5.7% | AUC (Brain): 9343 ng·h/g | Cmax [13]: 610 ng/g | Cmax [14]: 9 ng/mL | IC50 [2]: 2.8 nM | inhibition in vivo at 3 mg/kg (Mus musculus [15]): 10.2% | inhibition in vivo at 3 mg/kg (Rattus norvegicus [16]): 36.7% | inhibition in vivo at 1 mg/kg (Rattus norvegicus [17]): 18.8% | inhibition (Rattus norvegicus [18]): Dose-dependent effect | IC50 [3]: 0.54 nM | inhibition in vivo at 3 mg/kg (Mus musculus [19]): 4.1% | AUC [20]: 160 ng·h/mL | inhibition in vivo at 3 mg/kg (Rattus norvegicus [21]): 28.9% | IC50 [4]: > 1000 nM | Tmax [22]: 8 h | IC50 [23]: 1.7 nM | inhibition in vivo at 1 mg/kg (Rattus norvegicus [24]): 15.5% | Tmax [25]: 4 h

Cc1c(NC(=O)c2ccc(-c3ccccc3)cc2)ccc2cc(CN3CCCC3)cnc12
IC50 [2]: 7 nM | IC50 [3]: 1.8 nM | IC50 [4]: 760 nM

O=C(Nc1ccc2cc(CN3CCCC3)cnc2c1)c1ccc(-c2ccc(Cl)cc2)cc1
IC50 [2]: 8.5 nM | IC50 [3]: 0.74 nM | IC50 [4]: 630 nM
